Test results published in ChEMBL document CHEMBL4052792, “3-Hydroxykynurenine, a Tryptophan Metabolite Generated during the Infection, Is Active Against Trypanosoma cruzi” (ACS Med Chem Lett, 2017).
Calls of active or inactive are those of the source. No cut-off for these calls is given here.

Tests used:
[1] = Induction of apoptosis in BALB/C mouse BMDM assessed as cells with hypodiploid DNA content at 8000 uM after 24 hrs by FITC/propidium iodide staining based flow cytometric analysis (reference value: 29.9%); type: functional
[2] = tested on: J774; experiment: Cytotoxicity against mouse J774 assessed as reduction in cell viability at 0.2 to 2000 uM after 24 hrs by trypan blue exclusion assay; type: cell-based; conditions: j774, 24 h
Procedure, shortened: (§1)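 Mammalian cells (human PBMC, Swan 71, Jurkat; bone marrow-derived macrophages; J774) were exposed to 3-HK at 0.2 to 2000 μM for 24 h. Viability was then scored by trypan blue exclusion.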

[3] = tested on: Trypanosoma cruzi; experiment: (§2) Trypanocidal activity against Trypanosoma cruzi Tulahuen amastigotes infected in BALB/C mouse bone marrow derived macrophages assessed as parasite infected macrophages at 0.2 uM treated for 24 hrs followed by compound washout measured after 48 hrs by immunofluorescence assay (reference value: 26.84 +/- 7.81%); type: functional
[4] = tested on: Trypanosoma cruzi; experiment: as §2, with “1200” for “0.2”; type: functional
[5] = tested on: Trypanosoma cruzi; experiment: Trypanostatic activity against Trypanosoma cruzi Tulahuen amastigotes infected in BALB/C mouse bone marrow derived macrophages assessed as kinetoplast structure disorganization at 20 uM after 24 hrs by transmission electron microscopic analysis; type: functional
Procedure, shortened: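 Bone marrow-derived macrophages were infected for 24 h, then exposed to 20 μM for 24 h or left untreated. Intracellular amastigote ultrastructure was examined by transmission electron microscopy, covering mitochondrion, nucleus, kinetoplast, flagellum, flagellar pocket, subpellicular microtubules and cytoplasmic structures.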

[6] = Induction of apoptosis in BALB/C mouse BMDM assessed as cells with hypodiploid DNA content at 200 uM after 24 hrs by FITC/propidium iodide staining based flow cytometric analysis (reference value: 29.9%); type: functional
[7] = tested on: Trypanosoma cruzi; experiment: as §2, with “20” for “0.2”; type: functional
[8] = tested on: Trypanosoma cruzi; experiment: Trypanocidal activity against Trypanosoma cruzi Tulahuen trypomastigotes infected in mouse whole blood assessed as increase in parasite death at 0.2 uM by trypan blue assay; type: functional; conditions: TDE = time-dependent effect
[9] = tested on: Trypanosoma cruzi; experiment: Trypanocidal activity against Trypanosoma cruzi Tulahuen amastigotes infected in BALB/C mouse bone marrow derived macrophages assessed as decrease in intracellular parasite growth after 72 hrs by immunofluorescence assay; type: functional, cell-based
Procedure, shortened: (§3)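 Macrophages were infected with trypomastigotes and treated with 3-HK for 24 h. Immunofluorescence counts were made at 72 h post-infection. Intracellular parasites per 200 cells were expressed relative to medium-treated cultures, and infected cells were counted among 200 macrophages. Data are means ± SD of four independent experiments.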

[10] = tested on: Trypanosoma cruzi; experiment: Trypanocidal activity against Trypanosoma cruzi Tulahuen trypomastigotes assessed as increase in parasite death up to 72 hrs by trypan blue assay; type: functional
Procedure, shortened: (§4)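 Bloodstream trypomastigotes were incubated at 37 °C in culture medium alone or with increasing doses for 24, 48 and 72 h. Parasite death was scored as percentage by trypan blue exclusion. Results are means ± SD of three independent experiments.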

[11] = tested on: Candida albicans; experiment: Antimicrobial activity against Candida albicans ATCC10231 after 10 to 20 hrs; type: functional
[12] = Induction of apoptosis in BALB/C mouse BMDM assessed as cells with hypodiploid DNA content at 2000 uM after 24 hrs by FITC/propidium iodide staining based flow cytometric analysis (reference value: 29.9%); type: functional
[13] = tested on: Jurkat; experiment: Cytotoxicity against human Jurkat cells assessed as reduction in cell viability at 0.2 to 2000 uM after 24 hrs by trypan blue exclusion assay; type: cell-based; procedure, shortened: as §1
[14] = tested on: Trypanosoma cruzi; experiment: Trypanocidal activity against Trypanosoma cruzi Tulahuen trypomastigotes assessed as reduction in parasites after 72 hrs by trypan blue assay; type: functional; procedure, shortened: as §4
[15] = Induction of apoptosis in BALB/C mouse BMDM assessed as cells with hypodiploid DNA content at 0.2 uM after 24 hrs by FITC/propidium iodide staining based flow cytometric analysis (reference value: 29.9%); type: functional
[16] = tested on: PBMC; experiment: Cytotoxicity against human PBMC assessed as reduction in cell viability at 0.2 to 2000 uM after 24 hrs by trypan blue exclusion assay; type: cell-based; procedure, shortened: as §1
[17] = tested on: Trypanosoma cruzi; experiment: Trypanocidal activity against Trypanosoma cruzi Tulahuen amastigotes infected in BALB/C mouse bone marrow derived macrophages assessed as endocytic index at 2 uM treated for 24 hrs followed by compound washout measured after 48 hrs by immunofluorescence assay (reference value: 213.66 +/- 58.79); type: functional
[18] = tested on: Trypanosoma cruzi; experiment: Ratio of IC50 for Trypanosoma cruzi Tulahuen trypomastigotes infected in BALB/C mouse bone marrow derived macrophages to IC50 for Trypanosoma cruzi Tulahuen amastigotes infected in BALB/C mouse bone marrow derived macrophages; type: functional
[19] = tested on: Trypanosoma cruzi; experiment: Trypanocidal activity against Trypanosoma cruzi Tulahuen amastigotes infected in BALB/C mouse bone marrow derived macrophages assessed as endocytic index at 200 uM treated for 24 hrs followed by compound washout measured after 48 hrs by immunofluorescence assay (reference value: 213.66 +/- 58.79); type: functional
[20] = tested on: Trypanosoma cruzi; experiment: Reduction of mitochondrial membrane potential in Trypanosoma cruzi Tulahuen trypomastigotes after 24 hrs by Rh123/PI staining-based flow cytometric analysis; type: functional
Procedure, shortened: (§5)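 Trypomastigotes were treated with 3-HK for 24 h at 37 °C, then incubated with PI plus Rh123. Rh123 fluorescence was read by flow cytometry in PI-negative (live) parasites. The depolarized fraction was taken as the low-fluorescence M2 population. Index of variation = (treated median − control median)/control median. Three experiments were run.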

[21] = tested on: Trypanosoma cruzi; experiment: Trypanocidal activity against Trypanosoma cruzi Tulahuen trypomastigotes in culture medium after 48 hrs by trypan blue assay
[22] = tested on: Trypanosoma cruzi; experiment: Trypanocidal activity against Trypanosoma cruzi Tulahuen amastigotes infected in BALB/C mouse bone marrow derived macrophages assessed as reduction intracellular parasite growth after 24 hrs by immunofluorescence assay; type: functional, cell-based; procedure, shortened: as §3
[23] = tested on: Trypanosoma cruzi; experiment: Induction of mitochondrial membrane depolarization in Trypanosoma cruzi Tulahuen trypomastigotes at 2000 uM after 24 hrs by Rh123/propidium iodide staining-based flow cytometric analysis (reference value: 3.25 +/- 1.66%); type: functional; procedure, shortened: as §5
[24] = tested on: Trypanosoma cruzi; experiment: Trypanocidal activity against Trypanosoma cruzi Tulahuen amastigotes infected in BALB/C mouse bone marrow derived macrophages assessed as endocytic index at 1500 uM treated for 24 hrs followed by compound washout measured after 48 hrs by immunofluorescence assay (reference value: 213.66 +/- 58.79); type: functional
[25] = tested on: Trypanosoma cruzi; experiment: as §2, with “2000” for “0.2”; type: functional
[26] = tested on: Jurkat; experiment: Cytotoxicity against human Jurkat cells assessed as reduction in cell viability at 1200 to 2000 uM after 48 hrs by trypan blue exclusion assay; type: cell-based
Procedure, shortened: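 Human PBMC and Jurkat cells were treated for 48 h with a range of 3-HK concentrations or left untreated. Viable cells were counted under light microscopy by trypan blue exclusion. Data are means ± SD of four independent experiments.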

[27] = tested on: Trypanosoma cruzi; experiment: Trypanocidal activity against Trypanosoma cruzi Tulahuen trypomastigotes assessed as reduction in parasites after 24 to 48 hrs by trypan blue assay; type: functional; procedure, shortened: as §4
[28] = tested on: Trypanosoma cruzi; experiment: as §2, with “200” for “0.2”; type: functional
[29] = Induction of apoptosis in BALB/C mouse BMDM assessed as cells with hypodiploid DNA content at 1200 uM after 24 hrs by FITC/propidium iodide staining based flow cytometric analysis (reference value: 29.9%); type: functional

For `Nc1c(O)cccc1C(=O)C[C@H](N)C(=O)O`, the Activity [1] was 29.9%, the Activity [2] was “Non-Toxic” and the Activity [3] was 10.85%. For the same compound, the Activity [4] was 14.83%, the Activity [5] was “Active” and the Activity [6] was 35.4%. The Activity [7] was 8.63%, the Activity [8] was “Tde” and the Activity [9] was “Dose-dependent effect”. The Activity [10] was “Dose-dependent effect”, the IC50 [11] was 30 to 137 µM and the Activity [12] was 26.4%. The Activity [13] was “Non-Toxic”, the IC50 [14] was 20 to 200 µM and the Activity [15] was 27.5%. For the same compound, the Activity [16] was “Non-Toxic”, the Activity [17] was 60.59 and the “Ratio IC50” value [18] was 6000. The Activity [19] was 51.43, the Activity [20] was “Dose-dependent effect” and the IC50 [21] was 200 µM. It also gave an IC50 [22] of 0.2 µM, an Activity [23] of 12.1% and an Activity [24] of 124.36. For the same compound, the Activity [25] was 16.31%, the Activity [26] was “Toxic” and the IC50 [27] was 200 to 1200 µM. For the same compound, the Activity [28] was 7.76% and the Activity [29] was 26.3%.
